Bioassay records from PubChem.
IDH1 mut inh – inhibitors of human IDH1 R132H; inhibition, % at 10 µM; IDH1 R132H reductase, diaphorase/resazurin fluorescence, 60 min; O75874; actives 0.18% (n = 70,000); AID 624101; in the data active = inhibition above about 34%; inconclusive = no clear call, values can overlap the other calls; inactive = below about 11%;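 also: 0% = DMSO and 100% = no enzyme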
Target sequence (O75874 whole entry R132H): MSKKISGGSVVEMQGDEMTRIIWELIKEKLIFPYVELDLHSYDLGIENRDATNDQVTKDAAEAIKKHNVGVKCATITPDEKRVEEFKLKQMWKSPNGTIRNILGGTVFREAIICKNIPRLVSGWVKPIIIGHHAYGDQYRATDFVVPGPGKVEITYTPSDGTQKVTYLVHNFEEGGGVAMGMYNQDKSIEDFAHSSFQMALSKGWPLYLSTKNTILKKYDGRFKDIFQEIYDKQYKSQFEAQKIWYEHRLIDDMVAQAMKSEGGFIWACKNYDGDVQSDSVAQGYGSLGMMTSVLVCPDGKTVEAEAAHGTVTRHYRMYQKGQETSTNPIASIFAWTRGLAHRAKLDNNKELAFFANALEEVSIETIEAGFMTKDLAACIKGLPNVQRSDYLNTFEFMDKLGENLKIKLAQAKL
GASC1 inh – blocks human GASC-1 (KDM4C) demethylase activity | Q9H3R0 | GST-KDM4C 2-372, H3K9me3 peptide, LANCE TR-FRET | inhibition, % at 12.5 µM | actives 0.15% (n = 96,000);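 active = mean replicate inhibition above about 25%, with at least 55% of replicates also reaching it, limit read from the data, passing the limit was not always enough; inconclusive = only one of those two conditions met; inactive = neither condition met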
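Compound: one test concentration per compound; Material: GST-GASC-1 enzyme fragment 2-372; Amount: GASC-1 enzyme at 10 nM final in reaction; Also added: H3K9me3 peptide substrate, Fe(II), 2-oxoglutarate; Technique: LANCE TR-FRET; Times: 30 min demethylation and 1 h detection at room temperature.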
An asterisk follows results filed as active; ? = inconclusive; . = not tested or not shown; ! = not confirmed by another sample. Hits are enriched below; roughly 0.19% of the tested compounds scored in any of these assays.

SMILES	IDH1 mut inh	GASC1 inh
CO[C@H]1CN(C)C(=O)c2ccc(NS(=O)(=O)c3ccc(Cl)cc3)cc2OC[C@@H](C)NC[C@H]1C	93.4*	79.9*
O=C(NCc1ccco1)c1cccc(NC(=O)c2ccc(Br)cc2)c1	-0.2	.
CC(=O)O[C@H]1[C@H](Oc2cc(O)cc(O)c2C(=O)c2cccc(O)c2)O[C@H](CO)[C@@H](OC(=O)c2ccccc2)[C@@H]1O	-0.6	.
C[C@@H]1CN([C@H](C)CO)S(=O)(=O)c2ccc(C#CC3CC3)cc2O[C@H]1CN(C)Cc1cccnc1	60.2*	-0.8
C[C@H]1[C@H](C)CC[C@]2(C(=O)O[C@@H]3O[C@H](COC4O[C@H](CO)[C@@H](OC5O[C@@H](C)[C@H](O)[C@@H](O)[C@H]5O)[C@H](O)[C@H]4O)[C@@H](O)[C@H](O)[C@H]3O)CC[C@]3(C)C(=CC[C@@H]4[C@@]5(C)C[C@@H](O)[C@H](O)[C@@](C)(CO)C5CC[C@]43C)[C@H]12 (some centres not stated)	0.6	.
O=C(Nc1ccc(Cl)cc1)N[C@H]1CC[C@@H](CCNC(=O)c2ccccc2F)O[C@H]1CO	-0.5	.
COc1ccc2nc(SCC(=O)Nc3ccc(F)c(Cl)c3)[nH]c2c1	-0.2	.
Cc1ccc(NC(=O)CSc2nc3cc(Cl)ccc3s2)c(C)c1	0.0	.
CN(C)C(=O)C[C@H]1C[C@@H]2c3cc(NC(=O)C4CCC4)ccc3O[C@@H]2[C@@H](CO)O1	2.0	3.4
COc1cccc(CC(CC(=O)O)C(=O)O)c1 (configuration not stated)	-0.6	.
COCCNC(=S)Nc1nc(OC)cc(OC)n1	4.5	.
CCCNC(=O)Nc1ccc2c(c1)OC[C@H](C)N(C(=O)C1CCC1)C[C@@H](C)[C@@H](OC)CN(C)C2=O	-0.2	0.0
CC(C)(C)c1ccc(S(=O)(=O)/C=C/C#N)cc1	82.4*	.
C[C@@H]1CN([C@@H](C)CO)S(=O)(=O)c2ccc(C#CC3CC3)cc2O[C@H]1CN(C)Cc1cccnc1	.	0.2
O=C(CCCCCC(=O)N/N=C/c1ccc(O)cc1O)NO	-0.2	.
COc1cc(Cl)c(C)cc1NC(=O)CSc1nnc(-c2ccncc2)n1C	-0.2	.
COc1cccc(NC(=O)N[C@@H]2C=C[C@@H](CC(=O)N3CCCCC3)O[C@@H]2CO)c1	.	34.0*
CO[C@@H]1CN(C)C(=O)c2ccc(NS(=O)(=O)c3ccc(Cl)cc3)cc2OC[C@H](C)NC[C@H]1C	0.2	-0.7
COC(=O)[C@H]1[C@H]2C[C@H]3c4[nH]c5ccccc5c4CCN3C[C@H]2CC[C@@H]1O	-0.1	.
C[C@H](CO)N1C[C@H](C)[C@@H](CN(C)C(=O)c2cccnc2)Oc2cc(C#CC3CC3)ccc2S1(=O)=O	41.9*	16.4
CC1(C)CC(=O)C2=C(C1)Nc1ccccc1N(C(=O)Cc1ccccc1)C2c1ccc(-c2ccccc2[N+](=O)[O-])o1 (configuration not stated)	0.5	.
O=C(CCCCCCC(=O)Nc1ccccc1O)N/N=C/c1cc(O)ccc1Br	-0.4	.
O=C(NC1CCCCC1)c1c(NC(=O)c2cc(-c3cccnc3)nc3ccccc23)sc2c1CCC2	0.1	.
CN(C)C(=O)C[C@@H]1C[C@@H]2c3cc(NC(=O)Nc4ccccc4)ccc3O[C@@H]2[C@@H](CO)O1	73.4*	31.7*
CN(C)C(=O)C[C@H]1C[C@@H]2c3cc(NC(=O)Nc4ccccc4)ccc3O[C@@H]2[C@H](CO)O1	0.0	2.9
SMILES	IDH1 mut inh	GASC1 inh
CN(C)C(=O)C[C@@H]1C[C@H]2c3cc(NC(=O)C4CCC4)ccc3O[C@H]2[C@H](CO)O1	51.6*	35.8*
O=C(Nc1ccc(Cl)cc1)N[C@H]1CC[C@H](CCNC(=O)c2ccccc2F)O[C@H]1CO	43.3*	39.7*
O=C(CCCCCC(=O)N/N=C/c1cc(O)ccc1O)NO	68.8*	.
C[C@H](CO)N1C[C@H](C)[C@H](CN(C)C(=O)c2cccnc2)Oc2cc(C#CC3CC3)ccc2S1(=O)=O	0.1	2.0
COC(CN1C(=O)C2C3C=CC(C3)C2C1=O)OC (configuration not stated)	0.2	.
O=C(O[C@H]1[C@H](Oc2ccccc2COC(=O)C2(O)C=CCCC2=O)O[C@H](CO)[C@@H](O)[C@@H]1O)c1ccccc1 (some centres not stated)	0.2	.
C[C@@H]1CCCCO[C@H](CN(C)Cc2ccncc2)[C@H](C)CN([C@@H](C)CO)C(=O)c2cc(NC(=O)CCC(F)(F)F)ccc2O1	74.7*	33.9*
C[C@@H]1CCCCO[C@@H](CN(C)C(=O)CCC(F)(F)F)[C@@H](C)CN([C@H](C)CO)C(=O)c2cc(NS(=O)(=O)c3ccccc3)ccc2O1	-2.1	-2.5
Cc1ccc(N(C(C)C(=O)Nc2cc(Cl)cc(Cl)c2)S(C)(=O)=O)cc1C (configuration not stated)	-0.5	.
C[C@@H]1CCCCO[C@H](CN(C)C(=O)CCC(F)(F)F)[C@H](C)CN([C@@H](C)CO)C(=O)c2cc(NS(=O)(=O)c3ccccc3)ccc2O1	91.4*	-2.3
Cc1sc2nc3scc(CC(=O)NCCO)n3c(=O)c2c1C	-0.1	.
Cc1ccc(NC(=O)CSc2nnnn2C2CC3CCC2C3)cc1 (configuration not stated)	0.3	.
COc1ccccc1C(=O)Nc1ccc2c(c1)OC[C@H](C)NC[C@@H](C)[C@@H](OC)CN(C)C2=O	?	68.1*
COc1ccc(C#Cc2ccc3c(c2)[C@H]2[C@H](CCN2S(=O)(=O)c2ccccc2F)[C@H](CO)N3C)cc1	.	0.0
CCn1c(SCC(=O)Nc2cccc3ccccc23)nnc1-c1ccc(Cl)c(Cl)c1	0.0	.
O=C(O)CNC(=O)C1COc2ccccc2O1 (configuration not stated)	0.4	.
COc1cccc(NC(=O)N[C@@H]2C=C[C@H](CC(=O)N3CCCCC3)O[C@@H]2CO)c1	.	0.6
O=C(COc1ccccc1Cl)Nc1ccccc1[N+](=O)[O-]	0.2	.
C[C@@H]1CN([C@@H](C)CO)C(=O)Cc2cc(NC(=O)Cn3cnnn3)ccc2O[C@H]1CN(C)Cc1ccc(C(F)(F)F)cc1	73.7*	?
C[C@H](CO)N1C[C@H](C)[C@@H](CN(C)S(=O)(=O)c2cn(C)cn2)Oc2ccc(NC(=O)CCC(F)(F)F)cc2CC1=O	9.7	25.7*
O=C(CSC1=NCCN1)C1COc2ccccc2O1 (configuration not stated)	38.6*	.
COc1ccc(C#Cc2ccc3c(c2)[C@@H]2[C@@H](CCN2S(=O)(=O)c2ccccc2F)[C@@H](CO)N3C)cc1	.	47.5*
COc1ccc(C)cc1S(=O)(=O)N(C)CC(=O)Nc1cccc(F)c1	-0.3	.
C[C@@H]1CN([C@@H](C)CO)C(=O)Cc2cc(NC(=O)CCC(F)(F)F)ccc2O[C@@H]1CN(C)S(=O)(=O)c1cn(C)cn1	2.1	3.1
Cc1cc(C)c(C#N)c(SCC(O)CS(=O)(=O)c2ccc(C(C)(C)C)cc2)n1 (configuration not stated)	0.3	.
C[C@H]1CN([C@@H](C)CO)S(=O)(=O)c2ccc(C#CC3CCCCC3)cc2O[C@H]1CN(C)C(=O)Cc1ccncc1	.	-1.0
C[C@@H]1CN([C@@H](C)CO)S(=O)(=O)c2ccc(C#CC3CCCCC3)cc2O[C@H]1CN(C)C(=O)Cc1ccncc1	66.5*	-0.5
O=C(CSc1nc(O)cc(=O)n1-c1ccccc1)N1CCc2ccccc21	-1.4	.
N#Cc1ccc(-c2ccc(C3[C@@H]4CN(C(=O)c5ccncc5)C[C@H]3N4)cc2)cc1 (some centres not stated)	.	38.5*!
